According to PubChem BioAssay AID504768 (Southern Research Specialized Biocontainment Screening …, 2011):

Assay: K1F phage lysis inhibition in UTI89, confirmation, capsule biogenesis inhibitor project, UTI89 strain, C7 control, set 4 (AID 504768)
Settings: E. coli UTI89 K1F phage lysis inhibition, OD600; measured here: cytotoxicity CC50
Method in brief: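 Test system: E. coli UTI89 K1 and kpsM mutant | Medium: LB broth, overnight cultures diluted 1:100 | Probe or stimulus: K1F phage infection | Compound dosing: DMSO at 1% final | Times: 1.25 h compound pre-incubation at 37 °C shaking, lysis read 3 h post-phage | Technique: OD600 absorbance | Benchmarks: Phage-resistant kpsM mutant culture as control | Replication: Quadruplicate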

| SMILES | CC50 [µM] |
| --- | --- |
| O=C(Nc1nc2ccccc2s1)c1cccnc1 | 129 |
| O=C(Nc1nc2ccccc2s1)c1ccncc1 | 104 |
| O=C(Nc1nc2c(F)cc(F)cc2s1)c1ccccc1 | 30.9 |
| O=C(Nc1nc2c(F)cc(F)cc2s1)c1cccnc1 | > 300 |
| O=C(Nc1nc2c(F)cc(F)cc2s1)c1ccncc1 | 71.8 |
| O=C(Nc1nc2c(F)cccc2s1)c1ccccn1 | 2.56 |
| O=C(Nc1nc2c(Cl)cc(Cl)cc2s1)c1ccccn1 | 3.55 |
| Cc1cc(C)c2nc(NC(=O)c3ccccn3)sc2c1 | 6.19 |
| O=C(Nc1nc2ccc(F)cc2s1)c1ccccn1 | 3.32 |
